Screens deposited in PubChem BioAssay by Broad Institute.
F508del corr: correctors of CFTR F508del function in bronchial epithelial cells. hit rate 0.36% among 350,000. activity (quench increase), % at 7.58 µM. CFBE cells, YFP halide quenching; stimulated with forskolin plus potentiator P3; % fluorescence drop versus neutral controls;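 active = mean added fluorescence quench of at least 8% versus neutral control, with both replicates also reaching 8%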;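 also: cells transiently co-express mutant CFTR-F508del with the halide-sensitive YFP; corrector assay measuring rescue of mutant channel to the surface after 24 h compound exposure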
ERAP1 HTS inh: inhibitors of human ERAP1 aminopeptidase | Q9NZ08 | recombinant ERAP1, Leu-AMC fluorescence, 60 min | inhibition, % at 10.7 µM | hit rate 0.15% among 340,000;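 active = mean replicate inhibition of at least 30%, or all replicates individually reaching that 30% level; inactive = mean below 30% and not every replicate reaching it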;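 also: 0% = neutral control wells and 100% = L-leucinethiol positive control wells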
S100A4 MyoIIA: blocks human S100A4 binding to myosin IIA peptide; inhibition, % at 10.7 µM; hit rate 0.14% among 360,000; S100A4/TAMRA-MyoIIA peptide fluorescence polarization; AID 652163;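 active = mean inhibition of at least 70% across replicates, with every replicate also reaching that level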
Target sequence (P26447 whole entry, looked up): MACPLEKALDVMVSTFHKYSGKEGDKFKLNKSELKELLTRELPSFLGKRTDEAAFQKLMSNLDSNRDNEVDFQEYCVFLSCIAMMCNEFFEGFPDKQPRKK
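Assay system: human S100A4 monomer with TAMRA-labelled myosin IIA peptide / Buffer or medium: Calcium-containing HEPES buffer, pH 7.2 / Reagent: TAMRA-labelled myosin IIA heavy-chain peptide probe, 5 nM / Compound: one dose per compound / Timing: polarization read 5 min after assay mix addition, stable 5–60 min / Benchmarks: neutral control DMSO, positive control TFP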
rRNA inh HTS: selective bacterial rRNA inhibition in E. coli. E. coli WT GFP vs humanized-ribosome RFP mutants, fluorescence, 24 h; active compounds read low; DMSO median 0, no signal -100. GFP signal change (wild-type ribosome), % (test concentration not listed). hit rate 1.6% among 350,000;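 active = significant combined selectivity score with lowered wild-type GFP, culture density cut under 30%, mutant RFP and density less affected; inactive = any of these conditions unmet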
SIRT5 block: blocks human SIRT5 desuccinylation of peptide; Purified SirT5, succinyl-peptide AMC, trypsin-coupled fluorescence; hit rate 1.1% among 330,000; inhibition, % at 15 µM; Q9NXA8; AID 652115; in the data active = inhibition above about 15%
Target sequence (Q9NXA8 whole entry, looked up): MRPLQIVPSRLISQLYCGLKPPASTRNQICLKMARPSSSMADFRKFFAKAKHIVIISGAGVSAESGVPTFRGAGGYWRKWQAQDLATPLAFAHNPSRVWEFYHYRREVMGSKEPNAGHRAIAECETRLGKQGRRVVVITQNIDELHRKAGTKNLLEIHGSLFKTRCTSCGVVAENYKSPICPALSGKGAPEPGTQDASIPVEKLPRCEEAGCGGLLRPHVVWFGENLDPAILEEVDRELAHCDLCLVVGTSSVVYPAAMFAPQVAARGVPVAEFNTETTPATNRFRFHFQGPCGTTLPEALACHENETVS
* hit, by the source's call; x = no result given. Only some compounds are listed: those with a hit (about 3.1% of all), similar ones and a draw of the others.

SMILES	F508del corr	ERAP1 HTS inh	S100A4 MyoIIA	rRNA inh HTS	SIRT5 block
Cc1cc(N2CCCC2)c(F)cc1/C=C\[N+](=O)[O-]	28*	x	-3	8	x
Cc1[nH]n(-c2ccccc2)c(=O)c1C(c1ccc(C(=O)O)cc1)c1c(C)[nH]n(-c2ccccc2)c1=O	0	5	-5	-19*	-4
CO[C@H]1CN(C)C(=O)c2cc(NS(C)(=O)=O)ccc2OC[C@@H](C)N(C(=O)NC(C)C)C[C@H]1C	-2	x	x	3	x
O=S1(=O)c2ccc(Br)cc2N2CCC[C@H]2CN1Cc1ccccc1	9.5*	x	-1	-2	x
COc1cccc(CNC(=O)C[C@H]2C=C[C@H](NC(=O)C3CCC3)[C@@H](CO)O2)c1	-1	x	x	2	x
C/C=C/c1ccc2c(c1)O[C@H](CN(C)CC1CC1)[C@H](C)CN([C@H](C)CO)S2(=O)=O	3	x	x	3	x
CCCN(C)C[C@@H]1OCCCC[C@@H](C)Oc2ccc(NS(=O)(=O)c3ccc(Cl)cc3)cc2C(=O)N([C@@H](C)CO)C[C@@H]1C	-1	-1	44	7	3
CCN(Cc1cc2ccccc2[nH]c1=O)S(=O)(=O)c1ccc(OC)cc1	3	3	5	-10	2
CN1CCc2c(sc(NC(=O)C3COc4ccccc4O3)c2C(N)=O)C1 (stereo not given)	-5	-1	106*	9	1
COc1ccccc1CNc1ncccc1[N+](=O)[O-]	1	0	2	3	16*
NS(=O)(=O)c1ccc(Nc2nc(-c3cccc([N+](=O)[O-])c3)cs2)cc1	0	-2	-8	-27*	1
C[C@H]1CN([C@@H](C)CO)C(=O)c2cccc(NC(=O)NC3CCCCC3)c2O[C@H]1CN(C)S(C)(=O)=O	2	-2	1	-1	-3
COC(=O)[C@]12CCCCC=C1N(Cc1ccccc1)C(=O)[C@H](CC(=O)N1CCCC1)C2	-3	x	-6	-2	x
CNC(=O)C[C@H]1CC[C@@H]2[C@H](COc3ccc(NC(=O)c4ccccc4OC)cc3C(=O)N2C)O1	2	0	8	-7	1
COc1ccc(OC)c(NC(=O)C2CCN(C(=O)c3cccs3)CC2)c1	0	7	3	1	22*
Cc1oc(-c2cccc(Cl)c2)nc1CN(C)C1CCOC1 (stereo not given)	2	8	-4	7	-1
Cc1ccc(C(=O)Nc2cccc(C(F)(F)F)c2)cc1Nc1cnccn1	10*	0	2	4	x
CN(C)C(=O)C[C@H]1CC[C@@H]2[C@H](COC[C@@H](O)CN2C(=O)c2ccncc2)O1	2	-4	-3	6	16*
C[C@@H]1CN([C@H](C)CO)S(=O)(=O)c2ccc(C3=CCCCC3)cc2O[C@@H]1CN(C)C(=O)Cc1ccccc1	2	0	11	-4	13
CCCC(=O)Nc1ccc2c(c1)C(=O)N(C)C[C@@H](OC)[C@H](C)CN(C(=O)c1ccncc1)[C@H](C)CO2	0	2	-1	0	1
COc1ccc(NC(=O)COc2cccc3c2CCN(Cc2cccnc2)C3=O)cc1	3	1	-2	-5	17*
Cc1ccc(S(=O)(=O)Nc2ccc3c(c2)C(=O)N([C@H](C)CO)C[C@H](C)[C@@H](CN(C)Cc2ccc(C(F)(F)F)cc2)OCCCC[C@@H](C)O3)cc1	4	-3	4	1	2
Cc1ccccc1-c1cnc2c(c1)C(=O)N([C@H](C)CO)C[C@H](C)[C@@H](CN(C)C(=O)c1ccncc1)O2	-2	0	-10	3	-3
CCOC(=O)C1=C(C)N=c2sc(=Cc3ccc(OCC(=O)O)cc3)c(=O)n2C1c1ccc(Cl)cc1 (stereo not given)	-4	0	14	-7	21*
Nc1ncncc1-c1ccccc1Cl	3	5	-8	-5	-6
SMILES	F508del corr	ERAP1 HTS inh	S100A4 MyoIIA	rRNA inh HTS	SIRT5 block
Cc1cccc(-n2c(C)cc(C(=O)NC3CCCCC3)c2C)c1	x	6	5	x	-5
C[C@@H]1CN([C@H](C)CO)C(=O)c2cc(NC(=O)c3ccncc3)ccc2O[C@@H]1CN(C)S(=O)(=O)c1cccs1	-1	2	-57	0	-9
O=C1CN(Cc2ccc(F)cc2)C[C@@H]2[C@@H](c3ccc(-c4ccccc4F)cc3)[C@@H](CO)N12	-1	-3	14	-11	3
COc1ccc(Nc2nc(-c3sc(C)nc3C)cs2)c(OC)c1	16*	3	-5	-2	-3
Cn1c(SCc2cccc(Br)c2)nc2ccccc2c1=O	2	-2	-3	-4	0
CC(=O)c1cccc(NC(=O)c2ccc(N(C)S(=O)(=O)c3ccc(C)cc3)cc2)c1	0	-1	-5	-24*	2
Cc1noc(C)c1NC(=O)NC[C@@H]1CC[C@@H]2[C@@H](CN2Cc2cccc(-c3ccccn3)c2)O1	2	6	4	x	1
CC(C)CC#Cc1ccc([C@@H]2[C@@H](CO)N3CCCCN(C(=O)NC4CCCC4)C[C@H]23)cc1	9.8*	3	3	-59	1
C[C@H](CO)N1C[C@H](C)[C@@H](CN(C)Cc2ccc(-c3ccccc3)cc2)Oc2ccc(NS(=O)(=O)c3cccs3)cc2CC1=O	-4	-1	-25	-1	18*
O=C(Nc1ccccc1F)N[C@H]1CC[C@H](CCNC(=O)C2CCCC2)O[C@@H]1CO	2	0	-10	0	3
Cc1csc(NC(=O)Cc2ccccc2[N+](=O)[O-])n1	x	1	-1	x	17*
O=C(NCc1ccc(Cl)cc1)c1cccc(S(=O)(=O)N2CCCC2)c1	-3	0	4	-19*	1
CO[C@H]1CN(C)C(=O)c2cc(NC(=O)C3CCC3)ccc2OC[C@@H](C)N(Cc2ccccn2)C[C@H]1C	-4	x	x	0	x
C[C@H]1CN([C@@H](C)CO)C(=O)Cc2cc(NC(=O)NC3CCCCC3)ccc2O[C@@H]1CN(C)C(=O)Nc1ccc(F)cc1	1	-1	-13	0	0
CC1N(C)c2cc(NC(=O)c3ccco3)ccc2C1(C)C (stereo not given)	-1	1	180*	-42	-1
COc1ccc(Cl)cc1NC(=O)CNc1ccccc1CN(C)C1CCCCC1	2	-3	-4	-34*	-4
